Experimental data from ChEMBL document CHEMBL5724801, “EUbOPEN Chemogenomics Library - Multiplex” (2024).
“And” between values parts separate entries of the source, which are not always exact repeats. Equal entries are not always repeated.

Tested on: Fibroblast
Test: Multiplex assay against human fibroblast
Format: toxicity, cell-based
How it was run: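 Imaging took place on a CQ1 microscope at 37°C and 5% CO2 once compound had been added to live cells stained at seeding with Hoechst33342, BioTracker Green Microtubule Cytoskeleton Dye, MitoTracker Red and Annexin V Alexa Fluor 680. CellPathfinder machine-learning gating classed cells as Hoechst high-intensity objects or normal cells, classed normal cells as having healthy, pyknosed or fragmented nuclei, and classed pyknosed cells as mitotic or apoptotic. Tubulin, mitochondrial-mass and membrane-permeability phenotypes are per cents of the healthy-nucleus cells.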

[1] = 12 h, 1 µM, compound concentration 1 uM
[2] = 12 h, 10 µM, compound concentration 10 uM
[3] = 24 h, 1 µM, compound concentration 1 uM
[4] = 24 h, 10 µM, compound concentration 10 uM
[5] = 48 h, 1 µM, compound concentration 1 uM
[6] = 48 h, 10 µM, compound concentration 10 uM

## CC(C)(C)c1ccc(CSc2cnn(C(C)(C)C)c(=O)c2Cl)cc1 [PYRIDABEN]
[1]
  Population Apoptotic (%): 46% and 44%
  Population Fragmented Nuclei (%): 15% and 27%
  Population Healthy Nuclei (%): 66% and 47%
  Population Hoechst High Intensity Objects (%): 1% and 4%
  Population Membrane Permeable-Phenotype (%): 3% and 12%
  Population Mitochondria Different-Phenotype (%): 1% and 7%
  Population Mitotic Cells (%): 53% and 55%
  Population Normal (%): 98% and 95%
  Population Pyknosed Nuclei (%): 17% and 25%
  Population Tubulin-Different-Phenotype (%): 28% and 57%
  Total Cell Count: 148 and 142
[2]
  Population Apoptotic (%): 25% and 47%
  Population Fragmented Nuclei (%): 11% and 25%
  Population Healthy Nuclei (%): 68% and 49%
  Population Hoechst High Intensity Objects (%): 4% and 1%
  Population Membrane Permeable-Phenotype (%): 2% and 12%
  Population Mitochondria Different-Phenotype (%): 5% and 4%
  Population Mitotic Cells (%): 74% and 52%
  Population Normal (%): 95% and 98%
  Population Pyknosed Nuclei (%): 20% and 25%
  Population Tubulin-Different-Phenotype (%): 35% and 54%
  Total Cell Count: 139 and 136
[3]
  Population Apoptotic (%): 35% and 36%
  Population Fragmented Nuclei (%): 17% and 30%
  Population Healthy Nuclei (%): 71% and 48%
  Population Hoechst High Intensity Objects (%): 0% and 4%
  Population Membrane Permeable-Phenotype (%): 0% and 7%
  Population Mitochondria Different-Phenotype (%): 2% and 8%
  Population Mitotic Cells (%): 64% and 63%
  Population Normal (%): 99% and 95%
  Population Pyknosed Nuclei (%): 11% and 21%
  Population Tubulin-Different-Phenotype (%): 20% and 50%
  Total Cell Count: 148
[4]
  Population Apoptotic (%): 56% and 54%
  Population Fragmented Nuclei (%): 13% and 28%
  Population Healthy Nuclei (%): 62% and 48%
  Population Hoechst High Intensity Objects (%): 2% and 0%
  Population Membrane Permeable-Phenotype (%): 1% and 9%
  Population Mitochondria Different-Phenotype (%): 7% and 9%
  Population Mitotic Cells (%): 43% and 45%
  Population Normal (%): 97% and 99%
  Population Pyknosed Nuclei (%): 23% and 22%
  Population Tubulin-Different-Phenotype (%): 40% and 53%
  Total Cell Count: 139 and 136
[5]
  Population Apoptotic (%): 50% and 45%
  Population Fragmented Nuclei (%): 27% and 43%
  Population Healthy Nuclei (%): 62% and 41%
  Population Hoechst High Intensity Objects (%): 1% and 4%
  Population Membrane Permeable-Phenotype (%): 0% and 6%
  Population Mitotic Cells (%): 50% and 54%
  Population Normal (%): 98% and 95%
  Population Pyknosed Nuclei (%): 9% and 15%
  Population Tubulin-Different-Phenotype (%): 28% and 63%
  Total Cell Count: 164 and 153
[6]
  Population Apoptotic (%): 72% and 63%
  Population Fragmented Nuclei (%): 19% and 36%
  Population Healthy Nuclei (%): 62% and 48%
  Population Hoechst High Intensity Objects (%): 4% and 5%
  Population Membrane Permeable-Phenotype (%): 0% and 8%
  Population Mitochondria Different-Phenotype (%): 8% and 10%
  Population Mitotic Cells (%): 28% and 36%
  Population Normal (%): 95% and 94%
  Population Pyknosed Nuclei (%): 18% and 15%
  Population Tubulin-Different-Phenotype (%): 49% and 58%
  Total Cell Count: 143 and 131

## COc1ccc(Cl)cc1[C@]1(F)C(=O)Nc2cc(C(F)(F)F)ccc21 [FLINDOKALNER]
[1]
  Population Apoptotic (%): 10.87% and 19.35%
  Population Fragmented Nuclei (%): 9.6% and 5.91%
  Population Healthy Nuclei (%): 64.41% and 80%
  Population Hoechst High Intensity Objects (%): 0%
  Population Membrane Permeable-Phenotype (%): 2.63% and 1.7%
  Population Mitochondria Different-Phenotype (%): 7.02% and 9.09%
  Population Mitotic Cells (%): 89.13% and 80.65%
  Population Normal (%): 100%
  Population Pyknosed Nuclei (%): 25.99% and 14.09%
  Population Tubulin-Different-Phenotype (%): 10.53% and 15.34%
  Total Cell Count: 177 and 220
[2]
  Population Apoptotic (%): 10.2% and 11.76%
  Population Fragmented Nuclei (%): 14.63% and 8.91%
  Population Healthy Nuclei (%): 55.49% and 74.26%
  Population Hoechst High Intensity Objects (%): 0%
  Population Membrane Permeable-Phenotype (%): 5.49% and 4.67%
  Population Mitochondria Different-Phenotype (%): 15.38% and 11.33%
  Population Mitotic Cells (%): 89.8% and 88.24%
  Population Normal (%): 100%
  Population Pyknosed Nuclei (%): 29.88% and 16.83%
  Population Tubulin-Different-Phenotype (%): 15.38% and 34.67%
  Total Cell Count: 164 and 202
[3]
  Population Apoptotic (%): 14.63% and 27.27%
  Population Fragmented Nuclei (%): 10.29% and 4.91%
  Population Healthy Nuclei (%): 69.61% and 85.27%
  Population Hoechst High Intensity Objects (%): 0%
  Population Membrane Permeable-Phenotype (%): 3.52% and 2.09%
  Population Mitochondria Different-Phenotype (%): 5.63% and 5.76%
  Population Mitotic Cells (%): 85.37% and 72.73%
  Population Normal (%): 100%
  Population Pyknosed Nuclei (%): 20.1% and 9.82%
  Population Tubulin-Different-Phenotype (%): 19.72% and 10.99%
  Total Cell Count: 204 and 224
[4]
  Population Apoptotic (%): 4.65% and 14.29%
  Population Fragmented Nuclei (%): 9.94% and 5.1%
  Population Healthy Nuclei (%): 64.91% and 84.18%
  Population Hoechst High Intensity Objects (%): 0%
  Population Membrane Permeable-Phenotype (%): 3.6% and 3.03%
  Population Mitochondria Different-Phenotype (%): 12.61% and 10.3%
  Population Mitotic Cells (%): 95.35% and 85.71%
  Population Normal (%): 100%
  Population Pyknosed Nuclei (%): 25.15% and 10.71%
  Population Tubulin-Different-Phenotype (%): 27.93% and 29.09%
  Total Cell Count: 171 and 196
[5]
  Population Apoptotic (%): 33.33% and 18.18%
  Population Fragmented Nuclei (%): 9.22% and 7.42%
  Population Healthy Nuclei (%): 83.87% and 87.77%
  Population Hoechst High Intensity Objects (%): 0%
  Population Membrane Permeable-Phenotype (%): 2.2% and 1%
  Population Mitotic Cells (%): 66.67% and 81.82%
  Population Normal (%): 100%
  Population Pyknosed Nuclei (%): 6.91% and 4.8%
  Population Tubulin-Different-Phenotype (%): 12.09% and 14.43%
  Total Cell Count: 217 and 229
[6]
  Population Apoptotic (%): 22.22% and 18.18%
  Population Healthy Nuclei (%): 74.18% and 91.26%
  Population Hoechst High Intensity Objects (%): 0%
  Population Membrane Permeable-Phenotype (%): 2.96% and 5.32%
  Population Mitochondria Different-Phenotype (%): 14.81% and 5.32%
  Population Mitotic Cells (%): 77.78% and 81.82%
  Population Normal (%): 100%
  Population Pyknosed Nuclei (%): 9.89% and 5.34%
  Population Tubulin-Different-Phenotype (%): 14.81% and 30.32%
  Total Cell Count: 182 and 206
